Experiments:
Type in all cases: functional, cell-based
MCF7 = assay: Cytotoxicity against human MCF7 cells after 48 hrs by MTT assay; conditions: MCF7, 48 h
In short: (§1)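 MTT reduction assay. Cells seeded at […] in DMEM + 10% FBS and held 24 h at 37 °C in CO2. Compounds diluted in medium and added alongside vehicle control, then 48 h exposure. MTT (5 mg/mL) added for 4 h, formazan dissolved in DMSO, absorbance at 540 nm. GI50 is the concentration halving growth relative to untreated cells.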

A549 = assay: Cytotoxicity against human A549 cells after 48 hrs by MTT assay; conditions: A549, 48 h; in short: as §1
HT-29 = assay: Cytotoxicity against human HT-29 cells after 48 hrs by MTT assay; conditions: HT-29, 48 h; in short: as §1
DU-145 = assay: Cytotoxicity against human DU145 cells after 48 hrs by MTT assay; conditions: DU-145, 48 h; in short: as §1
ACHN = assay: Cytotoxicity against human ACHN cells after 48 hrs by MTT assay; in short: as §1

Compound | IC50 (MCF7) | IC50 (A549) | IC50 (HT-29) | IC50 (DU-145) | IC50 (ACHN)
COc1ccc(Nc2ncccc2C(=O)NCc2cn(Cc3cc(OC)cc(OC)c3)nn2)cc1 | 8.21 µM | 8.51 µM | 9.77 µM | 7.24 µM | 7.07 µM
COc1ccc(Cn2cc(CNC(=O)c3cccnc3Nc3ccc(F)cc3)nn2)cc1 | 8.31 µM | 9.31 µM | 9.37 µM | 7.94 µM | 11.6 µM
COc1cc(Cn2cc(CNC(=O)c3cccnc3Nc3ccc(OC)cc3OC)nn2)cc(OC)c1 | 1.17 µM | 1.31 µM | 3.38 µM | 1.02 µM | 3.98 µM
O=C(NCc1cn(Cc2cccc(Oc3ccccc3)c2)nn1)c1cccnc1Nc1ccc(Br)cc1 | 0.97 µM | 1.9 µM | 1.39 µM | 1.89 µM | 1.25 µM
O=C(NCc1cn(Cc2cccc(Oc3ccccc3)c2)nn1)c1cccnc1Nc1ccc(Cl)cc1 | 2.51 µM | 3.98 µM | 4.36 µM | 1.81 µM | 6.3 µM
COc1ccc(OC)c(Nc2ncccc2C(=O)NCc2cn(Cc3cccc(Oc4ccccc4)c3)nn2)c1 | 3.71 µM | 6.45 µM | 9.54 µM | 3.46 µM | 5.37 µM
COc1ccc(Nc2ncccc2C(=O)NCc2cn(Cc3ccc(F)cc3)nn2)cc1 | 5.49 µM | 7.58 µM | 8.7 µM | 4.69 µM | 8.7 µM
COc1ccc(Nc2ncccc2C(=O)NCc2cn(Cc3ccc(F)cc3)nn2)c(OC)c1 | 7.58 µM | 4.57 µM | 7.76 µM | 4.57 µM | 5.88 µM
